Runt-CBFb FRET – blocks binding of human RUNX1 Runt domain to CBFb | inhibition, % at 20 µM | Q01196+Q13951 | AID 1496 | Cerulean-Runt/Venus-CBFb FRET ratio 530/480, 1 h | 220,000 compounds, 0.46% hits;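 active means inhibition over about 50% at 20 µM in the single-dose screen, limit read from the data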
Target sequence (Q01196 whole entry, looked up, the tested form may be a part): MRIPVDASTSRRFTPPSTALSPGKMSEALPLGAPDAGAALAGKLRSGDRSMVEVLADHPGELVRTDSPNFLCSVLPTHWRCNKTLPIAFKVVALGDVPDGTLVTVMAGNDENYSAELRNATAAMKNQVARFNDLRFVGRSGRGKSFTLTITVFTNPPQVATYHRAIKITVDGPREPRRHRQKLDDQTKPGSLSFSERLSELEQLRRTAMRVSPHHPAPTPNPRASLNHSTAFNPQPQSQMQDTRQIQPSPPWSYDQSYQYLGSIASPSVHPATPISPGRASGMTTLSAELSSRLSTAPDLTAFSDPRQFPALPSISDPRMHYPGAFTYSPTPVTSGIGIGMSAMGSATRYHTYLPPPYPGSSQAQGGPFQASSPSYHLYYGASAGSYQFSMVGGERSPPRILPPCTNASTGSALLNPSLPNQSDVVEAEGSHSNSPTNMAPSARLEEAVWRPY
Target sequence (Q13951 whole entry, looked up, the tested form may be a part): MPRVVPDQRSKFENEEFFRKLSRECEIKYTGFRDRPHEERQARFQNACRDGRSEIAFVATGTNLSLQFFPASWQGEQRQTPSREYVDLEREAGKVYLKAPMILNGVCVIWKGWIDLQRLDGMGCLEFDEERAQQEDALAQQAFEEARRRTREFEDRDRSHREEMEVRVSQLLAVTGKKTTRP
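Assay system: Cerulean-tagged RUNX1 Runt domain (FRET donor) fusion protein / Amount: 100 nM each of Venus-CBFb and Cerulean-Runt domain / Medium: Tris buffer pH 7.5 with salts and BSA / Also added: Venus-CBFb 100 nM / Schedule: 1 h complex formation plus 1 h compound treatment, room temperature / Signal: FRET fluorescence / Read-out: loss of energy transfer signal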
Hck Nef HTS – blocks Nef-activated human Hck kinase. P08631. Recombinant Hck-YEEI plus Nef, Z-Lyte FRET kinase assay. inhibition, % at 20 µM. 220,000 compounds, 0.68% hits;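 active means Hck-Nef kinase inhibition above about 50%, limit read from the data; inactive means inhibition below that limit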
RanGTP-Imp inh – disruptors of Ran-importin-beta complex formation – biochemical, FRET, CFP-Ran, YFP-importin-beta, homogeneous, primary screen | cell-free CFP-Ran/YFP-importin-beta FRET ratio | inhibition, % (test concentration not listed) | 300,000 compounds, 1.1% hits | AID 2216;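 active means more than half of the replicate wells show a fall in the fluorescence ratio signal beyond about 16%, limit read from the data, passing the limit was not always enough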
Runt-SMMHC FRET – Runt domain-CBFb-SMMHC interaction inhibition. Cerulean-Runt/Venus-CBFb-SMMHC FRET ratio 530/480, 1 h. inhibition, % at 20 µM. 220,000 compounds, 0.74% hits;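 active means mean inhibition across duplicate retests at 20 µM reaching about 50%, limit read from the data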;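 further: inhibitors lower the FRET ratio by blocking Runt binding to CBFb-SMMHC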
Numbers stand for hits; n = inactive; x = not tested or not shown; + = active, no number. In the library only some 1.9% were active in any assay of this set; here they are far more common.

SMILES	Runt-CBFb FRET	Hck Nef HTS	RanGTP-Imp inh	Runt-SMMHC FRET
CCOC(=O)c1cc2c(=O)n3ccccc3nc2n(CCOC)c1=NC(=O)c1ccncc1	62.5	n	96.1	62.6
CN(C)c1ncc(S(=O)(=O)c2ccccc2)c(N)n1	n	n	n	n
COc1cc(/C=C2\SC(=O)N(c3ccc(Cl)cc3)C2=O)cc([N+](=O)[O-])c1O	n	75	x	n
Cc1ccc(C)c(C2NC(=O)c3ccccc3N2)c1 (stereo unspecified)	n	n	n	n
CCCCN(C(=O)NC(=O)Nc1nc2ccc(OC)cc2s1)S(C)(=O)=O	n	n	n	n
C[C@]12C=CC(=O)C=C1CC[C@@H]1C2=CC[C@]2(C)[C@@H](C(=O)CN3CCN(c4cc(N5CCCC5)nc(N5CCCC5)n4)CC3)CC[C@@H]12	x	x	65	x
Cc1ccc(C)c(N2CCN(S(=O)(=O)c3ccc4c(c3)NC(=O)CC(=O)N4)CC2)c1	x	x	n	x
Cc1cccn2c(=O)c3cc(S(=O)(=O)c4ccccc4)c(=N)n(Cc4cccnc4)c3nc12	x	x	139.2	x
O=C1NC(=S)N/C1=C/c1ccc2ccccc2c1	x	x	26	x
CC(=O)N1c2ccc(S(=O)(=O)N3CCC(C(=O)NCc4ccc(N(C)C)cc4)CC3)cc2CC1C (stereo unspecified)	x	x	67	x
O=C(O)CCNc1nc(-c2ccccc2)c2cc(Br)ccc2n1	x	x	20	x
COc1cc(/C=C(\C#N)C(=O)NC(C)C)ccc1OCc1ccc(C(=O)O)cc1	n	n	n	n
CC1=NN(c2ccc(C)cc2)C(=O)/C1=C\C=C\c1ccccc1	n	n	n	n
CCN(CC)c1ccc2c(C)c(CN3CCOCC3)c(=O)oc2c1	n	102	n	n
O=C(CSc1ccccc1C(=O)O)NCC1CCCCC1	n	n	n	n
COc1ccc(N=CC=C2OC(C)(C)C(C)(C)O2)cc1OC	n	n	14.7	n
C/C=C/C=C/[C@H]1Cc2cc(O)cc(O)c2O1	n	n	22	n
N#Cc1c(N)sc2c1CCN(CCc1ccccc1)C2	105	n	46	88
COc1ccc(CNCc2ccncc2)c(OC)c1	x	x	n	x
CCOc1ccc(CN2CCC(Cc3ccccc3)CC2)cc1	x	x	n	x
COc1cccc(C(=O)COC(=O)CCC(=O)c2ccccc2)c1	x	x	n	x
CCn1nc(NC(=O)c2ccco2)c2cc3ccccc3nc21	n	n	30.1	n
CN(C)c1ncc(/C=C2/C(=O)NC(=S)N(C3CCCCC3)C2=O)cn1	n	68.3	x	n
O=C(c1ccccc1)N1CCCCC(S(=O)(=O)c2ccc3ccccc3c2)C1=O (stereo unspecified)	n	n	n	n
Cc1ccc2nc3c(cc2c1)c(NC(=O)C(C)(C)C)nn3CC(C)C	x	x	44.5	x
SMILES	Runt-CBFb FRET	Hck Nef HTS	RanGTP-Imp inh	Runt-SMMHC FRET
Cc1ccc(Cn2c(=O)sc3ccccc3c2=O)cc1	n	n	n	n
Cc1cccc(OCCC(=O)Nc2c(C)n(C)n(-c3ccccc3)c2=O)c1	n	n	n	n
CC(=O)Nc1ccc(Nc2c([N+](=O)[O-])c(=O)n(-c3ccccc3)c3ccccc23)cc1	n	n	n	n
CCC(Cc1ccccc1)NC(=O)CCn1cccc1 (stereo unspecified)	n	n	n	n
CCCCN1C(=O)C(=Nc2cccc3cnccc23)c2ccccc21	n	n	n	n
O=C(OCC(=O)N1CCN(C(=O)c2ccco2)CC1)c1cc(-c2ccco2)nc2ccccc12	n	n	n	n
CCOC(=O)/C=C1\SCC(=O)N1CC(=O)Nc1ccccc1OC(F)F	n	n	149.8	n
COc1ccc(C(O)P(=O)(OCCC(C)C)c2ccc(N(C)C)cc2)cc1 (stereo unspecified)	x	x	n	x
O=C(NC(=S)Nc1ccc(Cc2ccncc2)cc1)c1ccccc1F	n	n	n	n
O=[N+]([O-])c1cccc(NC(=S)N2CCOCC2)c1	n	n	68	n
C=CCNc1nc(NCc2ccccc2)c(C#N)c2c1CN(C)CC2	n	n	109	65
O=[N+]([O-])c1ccc(/C=N/n2cn[nH]c2=S)cc1	n	105	n	n
Brc1ccc(-c2cn3nc4c(nc3n2)CCCC4)cc1	n	n	61	n
CCCC(=O)Nc1nn(C)c2nc3cc(C)ccc3cc12	n	x	n	n
CCN(CC)c1ccc(/C=C(\C#N)C(N)=S)cc1	n	n	n	n
CCNc1nc(NCC)n2c(SCC(=O)c3ccccc3F)nnc2n1	n	n	n	n
CC1=Nc2ccccc2/C1=C/c1sc(=N)n(-c2nccs2)c1O	n	n	23	n
O=C(O)c1ccc(N/N=C/C=C/c2ccccc2)cc1	n	n	85	n
Cc1ccc2nc3c(cc2c1)c(NC(=O)c1cccnc1)nn3C	n	n	29	n
COc1ccc(N(C)S(=O)(=O)c2ccc3c(c2)NC(=O)CO3)c(OC)c1	x	x	n	x
COCCn1c(=N)c(C(=O)NCc2ccco2)cc2c(=O)n3cc(C)ccc3nc21	x	86	n	x
O=C(c1nc2n(n1)C(c1ccc(Cl)cc1)C=C(c1ccccc1)N2)N1CCOCC1 (stereo unspecified)	n	n	n	62
COc1ccccc1C(=O)COC(=O)CNS(=O)(=O)c1ccc(C)cc1	n	n	n	n
Cc1ccc(CNc2ccc3c(c2)ncn3C)cc1	n	n	16	n
CCCc1cc(=O)oc2cc(OCC(=O)N(C)C)c(Cl)cc12	n	n	n	n
SMILES	Runt-CBFb FRET	Hck Nef HTS	RanGTP-Imp inh	Runt-SMMHC FRET
CCCc1cc(=O)oc2c(CN(CC)CC)c(O)c(Cl)cc12	90.9	+	24.0	128.7
CC(C)Cn1nc(NC(=O)c2ccco2)c2cc3ccccc3nc21	n	n	51.3	n
Cc1cccc(NC(=O)CN2C(=O)S/C(=C\c3ccc(O)c([N+](=O)[O-])c3)C2=O)c1	n	61	n	n
CC1CC1c1ccc(/C=C(\C#N)C(=O)Nc2cccc(Cl)c2Cl)o1 (stereo unspecified)	n	n	40	n
O=C(NCCC(=O)N1CCC2(CC1)NCCc1[nH]cnc12)c1ccc(F)c(F)c1	x	x	n	x
CCCOc1ccccc1C1C(C(=O)OC)=CN(C(C)C)C=C1C(=O)OC	86	68	115	58
c1ccc(-c2nnc(SCC3CCCCO3)nc2-c2ccccc2)cc1 (stereo unspecified)	n	n	n	n
Cc1ccc2cc(COC(=O)C3CCCO3)c(=O)[nH]c2c1 (stereo unspecified)	n	n	n	n
COc1ccc(C(CNC(=O)C(CC(C)C)NS(=O)(=O)c2ccc(C)cc2)N2CCOCC2)cc1 (stereo unspecified)	x	x	n	x
CC(C)c1cc(NCC2CCCO2)n2c(nc3ccccc32)c1C#N (stereo unspecified)	n	108	n	n
COC(=O)N/N=C/c1cn(CC(C)COc2ccccc2)c2ccccc12 (stereo unspecified)	n	n	n	n
CNC(=S)NNC(=O)c1noc(C)c1C(=O)N1CCN(C(c2ccccc2)c2ccccc2)CC1	n	n	n	n
Cc1ccc(-c2cc(C(F)(F)F)n3ncc(C(=O)NCc4ccco4)c3n2)cc1	n	n	n	n
Cc1ccc(-n2cnc3cc(NCc4cccs4)ccc32)cc1	n	n	19	n
CCNC(=O)n1nccc1C(C)Oc1cccc(C(F)(F)F)c1 (stereo unspecified)	n	n	n	n
